In brackets after ≈: the same amount, converted by molar mass. Activity calls are given as the source filed them. No cut-off for these calls is given here. Starred links: 1 amine or outer side, 2 acyl side, 3 side chain; linkers in the order of their positions; H or OH if unused. Positions of bridges follow the written chain, without caps; N, C: chain ends. Non-standard residues stand in square brackets, D forms with d. Residues, ends and D or L forms follow the SMILES beside them. *: point of attachment. pTerphenylCO(4''-OnC5H11) = CCCCCOc1ccc(-c2ccc(-c3ccc(C(=O)*)cc3)cc2)cc1; Orn(4R-OH,5R-OH) = O=C([C@H](C[C@@H](O)[C@@H](O)N[*:3])N[*:1])[*:2]; hTyr(3S-OH,4S-OH) = N[C@H](C(=O)O)[C@H](O)[C@@H](O)c1ccc(O)cc1; Pro(3S-OH,4S-Me) = C[C@H]1CN[C@H](C(=O)O)[C@H]1O; Hyp = O=C(O)[C@@H]1C[C@@H](O)CN1
What was measured:
[1] = system: Candida parapsilosis; assay: Antifungal activity against Candida parapsilosis isolate S by CLSI M27-A3 broth microdilution method; type: functional; settings: Lodderomyces parapsilosis
How it was run: (§1)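 CLSI M27-A3 broth microdilution in RPMI 1640 buffered to pH 7.0 with MOPS. Starting inoculum 0.5 x 10^3 to 2.5 x 10^3 cells/ml, incubated at 35°C. MIC read as the lowest concentration giving >50% growth reduction versus control. Each isolate tested on at least three occasions.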

[2] = system: Nakaseomyces glabratus; assay: Antifungal activity against Candida glabrata assessed as time period for bacterial regrowth inhibition after 1 hr drug exposure; type: functional
[3] = system: Meyerozyma guilliermondii; assay: Antifungal activity against Candida guilliermondii by NCCLS M27A broth microdilution method; type: functional
[4] = system: Pichia kudriavzevii; assay: Fungicidal activity against Candida krusei isolate ATCC 6258 assessed as log reduction in bacterial count at 4 times MIC after 48 hrs by time-kill analysis; type: functional; settings: isolate ATCC 6258, 48 h
How it was run: (§2)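 Isolates subcultured twice on SDA, suspended to 0.5 McFarland, giving ~1 x 10^5 to 5 x 10^5 CFU/ml in MOPS-buffered RPMI 1640 (pH 7.0) with or without drug at multiples of MIC (MIC by CLSI M27-A3). Tubes shaken at 35°C with continuous drug. Sampled at 0–48 h, diluted 10-fold and plated on SDA; CFU counted after 48 h at 35°C. Run twice per isolate; means.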

[5] = system: Candida parapsilosis; assay: Fungicidal activity against Candida parapsilosis isolate S assessed as log reduction in bacterial count at 4 times MIC after drug exposure for 1 hr followed by washout measured after 48 hrs in the absence of drug by PAFE study; type: functional; settings: Lodderomyces parapsilosis
How it was run: (§3)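 Inoculum about 1 x 10^5 to 5 x 10^5 CFU/ml in RPMI 1640 (MOPS, pH 7.0) with drug, shaken at 35°C for 1 h. Cells were then washed and centrifuged at 1,400 x g for 10 min (3 cycles) and resuspended in warm drug-free RPMI. Samples plated on SDA at 0, 2, 4, 8, 12, 24 and 48 h; CFU counted after 48 h at 35°C. Run twice per isolate; means.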

[6] = system: Candida albicans; assay: Antifungal activity against Candida albicans isolate 1 by CLSI M27-A3 broth microdilution method; type: functional; how it was run: as §1
[7] = system: Candida albicans; assay: Increase in susceptibility to calcofluor white in Candida albicans isolate 1 assessed as cell wall damage at 4 times MIC after 1 hr relative to control; type: functional, organism-based
How it was run: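 Cells recovered 8 h after a 1-h drug exposure were grown to exponential phase in YPD with 1% glucose and adjusted to OD599 0.1. Undiluted and 10-fold serially diluted cultures were spotted onto YPD plates containing calcofluor white, then incubated at 30°C for 72 h. Growth compared with no-drug control cells; triplicate.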

[8] = system: Candida parapsilosis; assay: Fungicidal activity against Candida parapsilosis isolate 1 assessed as log reduction in bacterial count at 16 times MIC after drug exposure for 1 hr followed by washout measured after 48 hrs in the absence of drug by PAFE study; type: functional; settings: Lodderomyces parapsilosis
How it was run: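 Starting inoculum ~1 x 10^5 to 5 x 10^5 CFU/ml in MOPS-buffered RPMI 1640 (pH 7.0) with drug at multiples of the CLSI M27-A3 MIC. After 1 h at 35°C, cells washed and centrifuged three times at 1,400 x g for 10 min, then resuspended in warm drug-free RPMI. Shaken at 35°C and plated on SDA at 0–48 h; CFU counted after 48 h. Run twice per isolate; means.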

[9] = system: Candida albicans; assay: Inhibition of Candida albicans isolate 1 adherence to human buccal epithelial cells at 4 times MIC after 1 hr by adherence assay relative to control; type: functional, Epithelial cell
How it was run: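 Candida collected 8 h after a 1-h 4x MIC pulse and washout were grown on SDA for 24 h at 35°C. Buccal epithelial cells were pooled from three donors and washed in PBS. Cells (1 x 10^5/ml) were mixed 1:1 by volume with Candida (1 x 10^6/ml) and shaken 1 h at 37°C. Mixtures were filtered, washed, and Gram-stained, and Candida were counted per 100 epithelial cells. Run in duplicate on ≥2 occasions; Student's t test against unexposed controls.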

[10] = system: Nakaseomyces glabratus; assay: Fungicidal activity against Candida glabrata isolate 2 assessed as log reduction in bacterial count at 16 times MIC after 48 hrs by time-kill analysis; type: functional; settings: isolate 2, 48 h; how it was run: as §2
[11] = system: Candida parapsilosis; assay: Increase in susceptibility to SDS in Candida parapsilosis isolate A assessed as cell wall damage at 16 times MIC after 1 hr relative to control; type: functional, organism-based
How it was run: (§4)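 Cells recovered 8 h after a 1-h drug exposure were grown in YPD with 1% glucose to exponential phase and adjusted to OD599 0.1. Undiluted culture and 10-fold serial dilutions were spotted onto YPD plates containing SDS (0.01 to 0.04%), then incubated 72 h at 30°C. Growth compared with unexposed control cells; triplicate.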

[12] = system: Nakaseomyces glabratus; assay: Increase in susceptibility to SDS in Candida glabrata isolate 1 assessed as cell wall damage at 4 times MIC after 1 hr relative to control; type: functional, organism-based; how it was run: as §4
[13] = system: Candida parapsilosis; assay: Fungicidal activity against Candida parapsilosis isolate A assessed as log reduction in bacterial count at 16 times MIC after drug exposure for 1 hr followed by washout measured after 48 hrs in the absence of drug by PAFE study; type: functional; settings: Lodderomyces parapsilosis; how it was run: as §3
[14] = system: Candida parapsilosis; assay: Increase in susceptibility to SDS in Candida parapsilosis isolate 1 assessed as cell wall damage at MIC after 1 hr relative to control; type: functional, organism-based; how it was run: as §4
[15] = system: Candida albicans; assay: Antifungal activity against Candida albicans ATCC 90028 assessed as time period for bacterial growth inhibition at 16 times MIC after 1 hr drug exposure; type: functional
How it was run: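 Inoculum of about 1 x 10^5 to 5 x 10^5 CFU/ml in MOPS-buffered RPMI (pH 7.0), shaken at 35°C and exposed to drug for 1 h. Cells then washed and centrifuged three times and resuspended in drug-free warm RPMI. Samples plated on SDA at 0, 2, 4, 8, 12, 24 and 48 h, with CFU counted after 48 h at 35°C. Run twice per isolate; values are means.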

[16] = system: Pichia kudriavzevii; assay: Fungicidal activity against Candida krusei isolate ATCC 6258 assessed as log reduction in bacterial count at 16 times MIC after 48 hrs by time-kill analysis; type: functional; settings: isolate ATCC 6258, 48 h; how it was run: as §2
[17] = system: Candida albicans; assay: Antifungal activity against Candida albicans isolate 1 assessed as cell wall damage at MIC by Transmission electron microscopy; type: functional, organism-based
How it was run: (§5)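 Cells recovered 8 h after a 1-h drug exposure were grown on SDA for 24 h at 35°C. Colonies fixed at 4°C in 0.1 M cacodylate (pH 7.2) with 2% glutaraldehyde and 2% paraformaldehyde, ethanol-dehydrated and embedded in Lowicryl K4M. Thin sections examined by transmission EM.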

[18] = system: Nakaseomyces glabratus; assay: Fungicidal activity against Candida glabrata isolate 3 assessed as log reduction in bacterial count at 16 times MIC after 48 hrs by time-kill analysis; type: functional; settings: isolate 3, 48 h; how it was run: as §2
[19] = system: Nakaseomyces glabratus; assay: Antifungal activity against Candida glabrata isolate 1 assessed as cell wall damage at 4 times MIC by Transmission electron microscopy; type: functional, organism-based; how it was run: as §5
[20] = system: Candida albicans; assay: Antifungal activity against Candida albicans isolate 1 assessed as cell wall damage at 4 times MIC by Transmission electron microscopy; type: functional, organism-based; how it was run: as §5
[21] = system: Pichia kudriavzevii; assay: Antifungal activity against Candida krusei assessed as time period for bacterial regrowth inhibition after 1 hr drug exposure; type: functional

**Q.** Which results are given for `CCCCCOc1ccc(-c2ccc(-c3ccc(C(=O)N[C@H]4C[C@@H](O)[C@@H](O)NC(=O)[C@@H]5[C@@H](O)[C@@H](C)CN5C(=O)[C@H]([C@@H](C)O)NC(=O)[C@H]([C@H](O)[C@@H](O)c5ccc(O)cc5)NC(=O)[C@@H]5C[C@@H](O)CN5C(=O)[C@H]([C@@H](C)O)NC4=O)cc3)cc2)cc1` [ANIDULAFUNGIN] ({pTerphenylCO(4''-OnC5H11)}-[Orn(4R-OH,5R-OH)]T[Hyp][hTyr(3S-OH,4S-OH)]T[Pro(3S-OH,4S-Me)]; lactam 1-C)?
**A.** MIC [1]: 1 µg/mL (≈ 0.877 µM); Time [2]: >=12 hr; MIC90 [3]: 2 µg/mL (≈ 1.75 µM); log reduction [4]: 2.94 log CFU/ml; log reduction [5]: 2.17; MIC [6]: 0.015 µg/mL (≈ 0.0132 µM); Activity [7]: Active; log reduction [8]: 3.17; inhibition (INH) [9]: 58%; log reduction [10]: 3.14 log CFU/ml; Activity [11]: Active; Activity [12]: Active; log reduction [13]: 3.47; Activity [14]: Active; Time [15]: 8 h; log reduction [16]: 3.2 log CFU/ml; Activity [17]: Active; log reduction [18]: 3.89 log CFU/ml; Activity [19]: Active; Activity [20]: Active; Time [21]: >=12 hr
